Measurements reported in ChEMBL document CHEMBL1132334, “Discovery of 1,6-naphthyridines as a novel class of potent and selective human cytomegalovirus inhibitors” (J Med Chem, 1999).
In brackets after ≈: the same amount, converted by molar mass.

Tests used:
Hs68 [1] = assay: Cytotoxicity in the human fibroblast Hs 68 cell line; format: functional
Outline: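 Hs68 fibroblasts plated at 1000 cells/well and incubated overnight. Medium then replaced with compound, six serial 2-fold dilutions (3.2-100 µg/mL) in triplicate, for 72 h. Proliferation read by [³H]thymidine uptake with scintillation counting and expressed as percent of untreated control; CC50 is the concentration giving 50% inhibition.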

Human betaherpesvirus 5 = assay: Anti-HCMV activity in the human fibroblast Hs 68 cell line; format: functional, organism-based; conditions: Human betaherpesvirus 5, Hs68
Outline: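 Hs68 human fibroblasts infected with HCMV strain AD169 at MOI 0.001, with or without compound, incubated 7 days. Plaques then counted under the microscope. Mean of duplicate values, experiments done at least twice.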

Hs68 [2] = assay: Cytotoxicity in the Hs 68 cell line; format: functional; conditions: Homo sapiens

SMILES	CC50 (Hs68 [1]) [µg/mL]	IC50 (Human betaherpesvirus 5) [µg/mL]	CC50 (Hs68 [2]) [µg/mL]
CC(C)Oc1ccccc1CNC(=O)c1ccc2cncc(Cl)c2n1	6 (≈ 16.9 µM)	0.03 (≈ 0.0843 µM)	
COc1cccc(CNC(=O)c2ccc3cnccc3n2)c1		2.1 (≈ 7.16 µM)	100 (≈ 341 µM)
COc1ccc(CNC(=O)c2ccc3cnccc3n2)cc1		> 50	50 (≈ 170 µM)
O=C(NCc1ccccc1)c1ccc2cnccc2n1	71 (≈ 270 µM)	1 (≈ 3.8 µM)	
CC(C)Oc1ccccc1CNC(=O)c1ccc2cncc(Br)c2n1	9 (≈ 22.5 µM)	0.15 (≈ 0.375 µM)	
CC(C)Oc1cccc(CNC(=O)c2ccc3cnccc3n2)c1	8.4 (≈ 26.1 µM)	3.6 (≈ 11.2 µM)	
O=C(NCc1ccc(Br)cc1)c1ccc2cnccc2n1	10 (≈ 29.2 µM)	> 10	
O=C(Nc1ccccc1)c1ccc2cnccc2n1		50 (≈ 201 µM)	50 (≈ 201 µM)
CC[C@@H](C)Oc1ccccc1CNC(=O)c1ccc2cnccc2n1	0.1 (≈ 0.298 µM)	0.003 (≈ 0.00894 µM)	
CC(C)(C)Oc1ccccc1CNC(=O)c1ccc2cnccc2n1	4.4 (≈ 13.1 µM)	0.04 (≈ 0.119 µM)	
O=C(NCc1ccccc1Br)c1ccc2cnccc2n1	100 (≈ 292 µM)	0.7 (≈ 2.05 µM)	
CC[C@H](C)Oc1ccccc1CNC(=O)c1ccc2cnccc2n1	3.1 (≈ 9.24 µM)	0.03 (≈ 0.0894 µM)	
C=Cc1cncc2ccc(C(=O)NCc3ccccc3OC(C)C)nc12	17 (≈ 48.9 µM)	0.003 (≈ 0.00864 µM)	
O=C(NCCc1ccccc1)c1ccc2cnccc2n1	5 (≈ 18 µM)	0.78 (≈ 2.81 µM)	
O=C(NCc1cccc(Br)c1)c1ccc2cnccc2n1	50 (≈ 146 µM)	2.2 (≈ 6.43 µM)	
COc1ccccc1CCNC(=O)c1ccc2cnccc2n1		6 (≈ 19.5 µM)	17 (≈ 55.3 µM)
Cc1cncc2ccc(C(=O)NCc3ccccc3OC(C)C)nc12	3 (≈ 8.94 µM)	0.0004 (≈ 0.00119 µM)	
CC(C)Oc1ccccc1CNC(=O)c1ccc2cnccc2n1	2.5 (≈ 7.78 µM)	0.005 (≈ 0.0156 µM)	
COc1ccccc1CNC(=O)c1cc(C)c2cnccc2n1	8 (≈ 26 µM)	11 (≈ 35.8 µM)	
Nc1nc2c(ncn2COC(CO)CO)c(=O)[nH]1 [GANCICLOVIR]		0.3 (≈ 1.18 µM)	12.5 (≈ 49 µM)
